Bioassay records: PubChem, several laboratories
An excerpt weighted towards active compounds, which were near 1.2% of everything screened.
NSD2 HMT inh: NSD2 histone methyltransferase inhibitors, primary screen, biochemical, AlphaScreen, single concentration, set 2; AID 743445, 2014; NSD2 peptide methylation, 120 min; inhibition, % at 12.5 µM; 310,000 compounds, 0.54% hits; in the data active means inhibition above about 50%
Target sequence (O96028 whole entry, looked up): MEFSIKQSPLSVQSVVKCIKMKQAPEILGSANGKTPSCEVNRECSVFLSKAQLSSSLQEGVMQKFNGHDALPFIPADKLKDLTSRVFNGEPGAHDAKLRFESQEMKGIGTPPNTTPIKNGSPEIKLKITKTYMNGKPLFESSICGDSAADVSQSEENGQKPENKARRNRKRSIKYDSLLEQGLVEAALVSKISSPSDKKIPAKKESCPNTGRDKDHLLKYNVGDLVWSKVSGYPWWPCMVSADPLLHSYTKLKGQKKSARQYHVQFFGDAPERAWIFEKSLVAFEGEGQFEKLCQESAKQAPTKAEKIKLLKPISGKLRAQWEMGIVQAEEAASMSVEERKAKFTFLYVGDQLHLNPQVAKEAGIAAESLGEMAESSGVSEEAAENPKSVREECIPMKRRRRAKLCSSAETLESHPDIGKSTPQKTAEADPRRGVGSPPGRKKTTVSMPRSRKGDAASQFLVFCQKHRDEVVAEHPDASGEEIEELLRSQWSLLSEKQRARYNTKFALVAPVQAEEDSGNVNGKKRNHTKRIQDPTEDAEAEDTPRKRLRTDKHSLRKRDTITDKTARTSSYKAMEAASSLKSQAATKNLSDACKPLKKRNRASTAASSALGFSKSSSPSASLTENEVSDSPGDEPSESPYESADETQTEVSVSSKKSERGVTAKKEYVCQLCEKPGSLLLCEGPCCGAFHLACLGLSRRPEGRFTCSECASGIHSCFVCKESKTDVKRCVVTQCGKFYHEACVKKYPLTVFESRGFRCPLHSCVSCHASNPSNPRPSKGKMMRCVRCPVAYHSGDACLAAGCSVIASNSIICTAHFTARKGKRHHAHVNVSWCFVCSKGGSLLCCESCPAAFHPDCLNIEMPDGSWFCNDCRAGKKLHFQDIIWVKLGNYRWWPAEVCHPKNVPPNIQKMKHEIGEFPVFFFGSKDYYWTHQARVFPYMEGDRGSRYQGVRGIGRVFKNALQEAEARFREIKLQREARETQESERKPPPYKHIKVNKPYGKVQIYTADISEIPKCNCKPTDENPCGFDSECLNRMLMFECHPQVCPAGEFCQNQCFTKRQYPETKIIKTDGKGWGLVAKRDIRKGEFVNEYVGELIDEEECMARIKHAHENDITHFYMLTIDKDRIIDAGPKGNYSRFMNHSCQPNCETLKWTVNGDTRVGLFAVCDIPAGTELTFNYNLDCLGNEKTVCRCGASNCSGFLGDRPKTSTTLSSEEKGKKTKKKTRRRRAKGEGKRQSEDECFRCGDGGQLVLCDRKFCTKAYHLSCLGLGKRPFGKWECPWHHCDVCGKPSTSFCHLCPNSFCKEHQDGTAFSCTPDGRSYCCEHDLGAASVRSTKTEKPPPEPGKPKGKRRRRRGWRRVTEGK
TDP2 inh: human TDP2 enzyme inhibitors, primary screen, biochemical, epi absorbance, recombinant enzyme; Tyrosyl-DNA phosphodiesterase 2 (Homo sapiens), O95551; T5PNP hydrolysis, p-nitrophenol absorbance 415 nm; inhibition, % at 12.8 µM; 370,000 compounds, 0.34% hits;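 active means inhibition above the mean of all tested compounds plus 3 SD, set per campaign, cut at about 25% in these data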;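 further: 0% = DMSO with enzyme and 100% = buffer with substrate but no TDP2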
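Evaluation: % inhibition relative to enzyme-containing and enzyme-free wells. Material: recombinant human TDP2. Benchmarks: enzyme-free and DMSO wells. Timing: enzyme reaction with compound for 2 h at 37 °C. Compound dosing: 12.8 µM only. Measured by: p-Nitrophenol epi absorbance. Reagent: T5PNP substrate at 5 mM, a TopII-DNA adduct mimic. Replication: single well per compound.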
SUMO HTRF inh: inhibitors of in vitro SUMOylation cascade, primary screen, biochemical, HTRF, uHTS | SUMO-conjugating enzyme UBC9 (Homo sapiens), P63279 | HTRF SUMOylation assay, SAE1/SAE2 + UBC9 | inhibition, % at 35 µM | 290,000 compounds, 0.36% hits | AID 2006, 2009; in the data active means inhibition above about 50%, passing the limit was not always enough
Fh CTSL1 inh: Fasciola hepatica cathepsin L1 inhibitors, primary screen, counter-screen for PFM18AAP inhibitor project, biochemical, QFRET, fluorogenic peptide substrate. AID 1906, 2009. recombinant F. hepatica cathepsin L1, Z-Leu-Arg-MCA fluorescence. inhibition, % at 5.96 µM. 300,000 compounds, 0.49% hits;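 active means inhibition above the mean of all tested compounds plus 3 SD, set per screening campaign, cut at about 17% in these data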;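 further: 0% = plate median of test compound wells and 100% = 1 µM Z-Phe-Ala-diazomethylketone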
The depositor's hits bear a star; . = not tested or not shown; + = active, no number.

SMILES	NSD2 HMT inh	TDP2 inh	SUMO HTRF inh	Fh CTSL1 inh
Cc1ccc(C)c(CN2C(=O)CSc3ccc(C(=O)NCCN4CCOCC4)cc32)c1	-3	0	-5	10
O=C(CCCCCCCC(=O)c1ccccc1)c1ccccc1	-5	6	8	-1
COc1cccc(C(=O)Nc2cccc(-c3ccc4nncn4n3)c2)c1OC	.	-4	-3	2
Cc1nn(-c2ccccc2)c2sc(C(=O)NNC(=O)COc3ccccc3)cc12	-2	-7	55*	2
COc1ccc(NC(=O)C2C3C=CC4(O3)C2C(=O)N(CCN2CCCCC2)C4C(=O)NC2CCCC(C)C2C)cc1 (configuration not stated)	4	-4	-10	20*
CCNc1nc(SC)nc(N(C#N)CC(=O)OC)n1	-1	16	5	62*
O=C1C(O)=CC(=C(c2ccccc2)c2ccccc2)c2ccccc21	3	26*	.	.
CCOC(=O)c1c(C)[nH]c(C(=O)COC(=O)CNC(=O)C2CCCCC2)c1C	0	5	-7	27*
COc1ccc(N2C(=O)C(Cl)=C(Nc3ccccc3O)C2=O)cc1	1	13	17	50*
COc1ccc(NC(=O)COC(=O)C(CC(C)C)N2C(=O)C3CC=CCC3C2=O)cc1Cl (configuration not stated)	-2	1	-3	52*
C/C=C/c1cnc2c(c1)C(=O)N([C@@H](C)CO)C[C@H](C)[C@@H](CN(C)S(=O)(=O)c1ccc(C)cc1)O2	.	-7	.	.
O=C(COC(=O)c1ccc2c(c1[N+](=O)[O-])C(=O)c1ccccc1C2=O)NC1CC1	3	10	12	21*
CSCCC(NC(=O)c1ccccc1Br)C(=O)NCC(c1ccco1)N1CCCCC1 (configuration not stated)	-6	4	.	21*
O=C(O)C(Cc1ccccc1)N1C(=O)/C(=C/C=C/c2ccco2)SC1=S (configuration not stated)	+	22	73*	.
Cc1nn2c(c1-c1ccccc1)NC1=C(C(=O)CCC1)C2c1ccccc1 (configuration not stated)	1	4	38	3
Cc1cc2nc3c(=O)[nH]c(=O)[nH]c3nc2c([N+](=O)[O-])c1N	.	-13	76*	.
C#CCNC(=O)C[C@H]1C[C@@]2(C(=O)OC)C(=C[C@H](C(C)C)O[C@@H]2C2CC2)N(CCCCCCCC)C1=O	.	-5	.	.
C=CCn1c(=N)c(C(=O)NCCCOC)cc2c(=O)n3cccc(C)c3nc21	2	-4	26	1
N#CN(CC(N)=O)c1nc(N2CCCCC2)nc(N2CCCCC2)n1	.	-3	-5	25*
COc1ccc2c(c1)c(=O)oc1c(C)c(OCc3cc(C(=O)O)oc3C)ccc12	.	3	70*	2
O=C(NCc1ccco1)c1cccn2c(=O)c3cc4ccccc4cc3nc12	.	.	78*	.
Cc1c(N2C(=O)c3ccc4c5c(ccc(c35)C2=O)CC4)c(=O)n(-c2ccccc2)n1C	.	.	56*	1
CC(C)(C)C(=O)c1c(N)[nH]c(C(=O)c2ccccc2)c1-c1ccc([N+](=O)[O-])cc1	.	5	.	.
Cc1cccc2sc(N(CCN3CCOCC3)C(=O)CCS(=O)(=O)c3ccccc3)nc12	-1	4	.	17*
CCCC/C=C1/[C@@H](CC)N(Cc2ccc(OC)cc2OC)C2=N[C@@H](c3ccccc3)CC(=O)N21	-4	-18	.	.
SMILES	NSD2 HMT inh	TDP2 inh	SUMO HTRF inh	Fh CTSL1 inh
Cc1ccc(CCNC(=O)c2cc(S(=O)(=O)N3CCOCC3)cn2C)cc1	.	-10	10	67*
CC(C)(C)C(=O)Nc1ccccc1C(=O)N1CCCC1	-2	8	12	17*
Cc1nn(-c2ccccc2)c2sc(C(=O)NNC(=O)COc3cccc4ccccc34)cc12	-2	10	3	-1
COc1ccc(Oc2c(OC)cc(NCc3ccc(CN)cc3)c3ncccc23)cc1	76*	7	.	.
COc1cccc(C(=O)c2c(-c3ccccc3)ncc3cc(OC)c(OC)cc23)c1	.	-15	.	.
Cc1sc2nc3ccc(NCc4ccco4)nn3c(=O)c2c1C	2	7	56*	0
CCS(=O)(=O)c1nc(S(=O)(=O)c2ccc(Cl)cc2)c(NCCCN2CCOCC2)s1	8	5	8	3
CNC(=O)CSc1nc2nn(-c3ccccc3)c(=O)c-2c2n1CCCCC2	6	.	3	14
COc1ccc2c(c1)c(=O)oc1c(C)c(OCc3ccc(C(=O)O)cc3)ccc12	-1	.	55*	3
COc1ccc(-c2ccc3c(c2)S(=O)(=O)c2cccc(C(=O)N4CCN(c5c(Cl)cncc5Cl)CC4)c2C3=O)cc1OC	.	10	.	.
C[C@H]1CN([C@@H](C)CO)C(=O)CCCn2nncc2CO[C@@H]1CN(C)C(=O)c1ccc2ccn(C)c2c1	.	-7	.	.
O=c1[nH]cn[nH]1	.	-4	10	19*
COc1ccc(F)cc1S(=O)(=O)NCC(=O)NCc1cc(=O)n(C)c(=O)n1C	4	9	-2	6
CCOC(=O)CN(C#N)c1nc(C)cc(C)n1	-2	0	-4	19*
CCN(CC)CCOC(=O)c1ccc(N/C=C(/C#N)c2nc(-c3cc4ccccc4oc3=O)cs2)cc1	-1	-6	55*	.
COc1ccc(CN2CCN(c3nc4ccccc4s3)CC2)cc1	.	-2	-12	.
O=C(O)c1ccc2c(c1)C(=O)N(c1cccc(-c3nc4ccccc4s3)c1)C2=O	-3	-12	70*	8
O=C1c2ccccc2C(=O)c2c(Nc3ccc(CCO)cc3)ccc(O)c21	13	4	-6	1
COc1ccc(NCC(=O)NN=C2CCS(=O)(=O)c3ccc(F)cc32)cc1	0	7	.	.
Cc1sc2ncnc(N[C@@H](CCC(=O)O)C(=O)O)c2c1C	-2	-9	7	1
CCOC(=O)c1c(C)[nH]c(C)c1C(=O)COC(=O)CNC(=O)C1CCCCC1	-1	3	1	54*
O=C1OC[C@H](Cc2ccc3c(c2)OCO3)/C1=C\c1ccc2c(c1)OCO2	.	.	.	1
CCc1ccc(C(=O)COC(=O)CNC(=O)C2CCCCC2)cc1	-2	8	.	.
N=C1/C(=C/c2ccc(-c3cccc(C(=O)O)c3)o2)C(=O)N=C2SC(CC(=O)N3CCOCC3)=NN12	84*	16	24	1
COc1ccc(C(=O)NC(=O)COC(=O)c2ccc3ncsc3c2)cc1	-7	.	68*	-2
O=C(/C=C/c1ccco1)NCC1CCCO1 (configuration not stated)	-3	7	-4	34*
Cc1ccccc1NC(=O)CSc1nnc(C2CC2)n1CC1CCCO1 (configuration not stated)	-3	18	12	6
